# According to ChEMBL document CHEMBL1132456 (J Med Chem, 1999):
# Legend:
# [1] = tested on: Human immunodeficiency virus 3; assay: The compound was tested for Anti-viral activity of AZT with compound in C8166 cells infected with HIV-IIIB; assay type: functional, organism-based; conditions: Human immunodeficiency virus 1, IIIB
# How it was run: (§1)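 C8166 cells at 90 × 10³ cells/mL exposed to 100 TCID₅₀ HIV with or without drug (alone, or together with AZT) for 2 h at 37 °C, 5% CO₂. Cells then washed and replated at 35 × 10³ cells/200 μL and cultured 5 days with the same drug levels. Protection from cytopathic effect read by MTT at 490/650 nm; EC₅₀ from median effect equation.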
# [2] = The compound was tested for cytotoxicity against Daudi human cell line.; assay type: cell-based; conditions: Daudi cells, read-out: TC50 (the source's name)
# How it was run: (§2)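 Cells seeded in 96-well plates: human PHA-stimulated lymphocytes 20 000, 3T3 10 000, NSO 3 000, Daudi 300 per well. Graded compound concentrations added 12 h after plating; 48 h exposure. MTT (5 mg/mL stock) added for 2 h at 37 °C, then SDS/DMF extraction buffer overnight. OD read at 570 nm, blank subtracted, reported as OD × 1000.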
# [3] = tested on: Human immunodeficiency virus 3; assay: The compound was tested for Anti-viral activity of compound alone in C8166 cells infected with HIV-IIIB; assay type: functional, organism-based; conditions: Human immunodeficiency virus 1, IIIB; how it was run: as §1
# [4] = biological target: Human immunodeficiency virus type 1 reverse transcriptase (Human immunodeficiency virus 1, UniProt Q72547); assay: In vitro inhibitory activity against HIV-1 wild type reverse transcriptase (RT)
# [5] = biological target: Human immunodeficiency virus type 1 reverse transcriptase (Human immunodeficiency virus 1, UniProt Q72547, Y181I); assay: In vitro inhibitory activity against HIV-1 mutant Reverse transcriptase containing the single amino acid substitution Y181I
# How it was run: (§3)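 Template poly(rA):oligo(dT) (0.3 μM 3'-OH ends) with 10 μM [3H]dTTP, incubated at 37 °C. Acid-precipitable counts taken on filters. Inhibitor spanned 0.2–5 Ki. Ki came from Lineweaver–Burk and Dixon plots, triplicate runs.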
# [6] = tested on: Human immunodeficiency virus 3; assay: (§4) The compound was tested for inhibition against HIV-III B from C8 166 cell lines; assay type: functional, organism-based; conditions: Human immunodeficiency virus 1, IIIB, C8166
# How it was run: (§5)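 C8166 cells at 90 × 10³ cells/mL infected with 100 TCID₅₀ HIV with or without compound for 2 h at 37 °C. Cells washed, replated at 35 × 10³ cells/200 μL, and kept 5 days with drug. Cytopathic protection and toxicity both read by MTT (OD 490/650 nm). EC₅₀ and IC₅₀ from median effect equation; SI = IC₅₀/EC₅₀.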
# [7] = The compound was tested for cytotoxicity against 3T3 fibroblast murine cell line.; assay type: cell-based; conditions: mouse, NIH3T3 fibroblast cells; read-out: TC50 (the source's name); how it was run: as §2
# [8] = The compound was tested for cytotoxicity against NSO murine cell line.; assay type: cell-based; conditions: mouse, NSO cells; read-out: TC50 (the source's name); how it was run: as §2
# [9] = biological target: Human immunodeficiency virus type 1 reverse transcriptase (Human immunodeficiency virus 1, UniProt Q72547, Y188L); assay: In vitro inhibitory activity against HIV-1 mutant Reverse transcriptase containing the single amino acid substitution Y188L; how it was run: as §3
# [10] = tested on: Human immunodeficiency virus 1; assay: (§6) The compound was tested for inhibition against HIV-1 from CEM-SS cell lines; assay type: functional, organism-based; conditions: Human immunodeficiency virus 1, CEM-SS
# How it was run: (§7)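 Testing by the NCI AIDS Antiviral Screening Program: protection of HIV-1-infected CEM-SS T4 lymphocytes from cell death, run alongside an AZT control. EC₅₀ is the concentration giving 50% survival of infected cells relative to uninfected untreated controls. IC₅₀ is the concentration giving 50% survival of uninfected cells. SI = IC₅₀/EC₅₀.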
# [11] = tested on: Human immunodeficiency virus 3; assay: The compound was tested in presence of AZT for Anti-viral of compound in C8166 cells infected with HIV-IIIB; assay type: functional, organism-based; conditions: Human immunodeficiency virus 1, IIIB; how it was run: as §1
# [12] = biological target: Human immunodeficiency virus type 1 reverse transcriptase (Human immunodeficiency virus 1, UniProt Q72547, V106A); assay: In vitro inhibitory activity against HIV-1 mutant Reverse transcriptase containing the single amino acid substitution V106A; how it was run: as §3
# [13] = biological target: Human immunodeficiency virus type 1 reverse transcriptase (Human immunodeficiency virus 1, UniProt Q72547, K103N); assay: In vitro inhibitory activity against HIV-1 mutant Reverse transcriptase containing the single amino acid substitution K103N; how it was run: as §3
# [14] = […] index values calculated at 50% viral activity using mutually nonexclusive forms of equation.
# How it was run: (§8)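 Chou–Talalay multiple drug effect analysis of compound combined with AZT in acutely HIV-infected C8166 cells. Combination index computed at 50% effect under the mutually exclusive or mutually nonexclusive assumption.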
# [15] = […] index values calculated at 50% viral activity using mutually exclusive forms of equation.; how it was run: as §8
# [16] = biological target: Human immunodeficiency virus type 1 reverse transcriptase (Human immunodeficiency virus 1, UniProt Q72547, L100I); assay: In vitro inhibitory activity against HIV-1 mutant Reverse transcriptase containing the single amino acid substitution L100I; how it was run: as §3
# [17] = The compound was tested for cytotoxicity against Human Lymphocytes; conditions: read-out: TC50 (the source's name); how it was run: as §2
# CEM-SS [18] = assay: The compound was tested for inhibition against HIV-1 from CEM-SS cell lines.; assay type: functional, cell-based; conditions: Homo sapiens; how it was run: as §7
# [19] = tested on: Human immunodeficiency virus 3; assay: The compound was tested in presence of AZT for Anti-viral activity of compound in C8166 cells infected with HIV-IIIB; assay type: functional, organism-based; conditions: Human immunodeficiency virus 1, IIIB; how it was run: as §1
# C8166 [20] = assay: The compound was tested for inhibition against HIV-III B from C8 166 cell lines.; assay type: functional, cell-based; conditions: Homo sapiens; how it was run: as §5
# [21] = The compound was tested for cytotoxicity against NSO murine cell lines.; assay type: cell-based; conditions: mouse, NSO cells; read-out: TC50 (the source's name); how it was run: as §2
# CEM-SS [22] = assay: as §6; assay type: functional, cell-based; conditions: Homo sapiens; how it was run: as §7
# C8166 [23] = assay: as §4; assay type: functional, cell-based; conditions: Homo sapiens; how it was run: as §5
SMILES,CC50 [2],Ki [4],Ki [5],IC50 [6],CC50 [7],CC50 [8],Ki [9],Ki [12],Ki [13],Ki [16],CC50 [17],EC50 (CEM-SS [18]),IC50 (CEM-SS [18]),EC50 (C8166 [20]),IC50 (C8166 [20]),also measured
CCC1(c2cccc(C)c2)Oc2ccccc2-n2cccc2C1=O (stereo not given),> 1000 µM,0.07 µM,4 µM,52 µM,> 1000 µM,> 1000 µM,1.9 µM,0.25 µM,1.1 µM,0.1 µM,> 1000 µM,,,,,EC50 [1]: 0.00325 µM; EC50 [3]: 0.425 µM; EC50 [10]: 0.35 µM; IC50 [10]: 119 µM; EC50 [11]: 0.011 µM; CI [14]: 0.04; CI [15]: 0.04
CCC1(c2cccs2)Oc2ccccc2-n2cccc2C1=O (stereo not given),,0.03 µM,0.97 µM,,,,0.3 µM,0.11 µM,0.4 µM,0.07 µM,,0.115 µM,11 µM,,,
CCC1(c2cc(F)cc(F)c2)Oc2ccccc2-n2cccc2C1=O (stereo not given),,1.5 µM,6.8 µM,17.1 µM,,,> 10 µM,3 µM,2.7 µM,1.7 µM,,,,,,
CCC1(c2ccccc2)Oc2cccnc2-n2cccc2C1=O (stereo not given),13 µM,0.022 µM,4 µM,,10 µM,14 µM,1.5 µM,0.07 µM,0.3 µM,0.04 µM,13 µM,0.069 µM,3.9 µM,0.054 µM,6 µM,EC50 [1]: 0.00317 µM; EC50 [3]: 0.054 µM; EC50 [19]: 0.017 µM; CI [14]: 0.303; CI [15]: 0.302
CCC1(c2ccccc2)Oc2ccccc2-n2cccc2C1=O (stereo not given),26 µM,0.19 µM,> 10 µM,,33 µM,,> 10 µM,3.9 µM,7.7 µM,0.75 µM,32 µM,0.47 µM,,0.8 µM,10 µM,CC50 [21]: 24 µM
CCC1(c2cccc(F)c2)Oc2ccccc2-n2cccc2C1=O (stereo not given),720 µM,0.1 µM,4 µM,,710 µM,720 µM,1.5 µM,0.4 µM,0.07 µM,0.16 µM,720 µM,,,,,EC50 (CEM-SS [22]): 0.072 µM; IC50 (CEM-SS [22]): 2 µM; EC50 (C8166 [23]): 1.1 µM; IC50 (C8166 [23]): 13.8 µM
CCC1(c2ccc(C)cc2)Oc2ccccc2-n2cccc2C1=O (stereo not given),,0.97 µM,,,,,,,,,,,,,,
CCC1(c2cccc(OC)c2)Oc2ccccc2-n2cccc2C1=O (stereo not given),280 µM,0.06 µM,> 10 µM,7 µM,210 µM,230 µM,> 10 µM,0.01 µM,0.022 µM,0.011 µM,200 µM,,,,,EC50 [10]: 0.04 µM; IC50 [10]: 0.2 µM
CCC1(c2cccs2)Oc2cccnc2-n2cccc2C1=O (stereo not given),29 µM,0.093 µM,0.43 µM,,35 µM,26 µM,0.475 µM,0.09 µM,0.045 µM,0.09 µM,30 µM,0.15 µM,> 2 µM,,20.5 µM,
CCC1(c2cccc(C)c2)Oc2cccnc2-n2cccc2C1=O (stereo not given),380 µM,0.021 µM,1.2 µM,,400 µM,410 µM,1.5 µM,0.4 µM,0.03 µM,0.044 µM,400 µM,0.027 µM,> 2 µM,0.27 µM,7.2 µM,
